≈ marks a conversion by molar mass, not a printed value. Entries after “also recorded” stand apart in the source; their conditions may differ. Read-outs that look alike come from different tables or passages of the source.
How the values were obtained:
Assay type in all cases: cell-based
[1] = system: S. aureus, B. subtilis, E. coli, C. albicans and A. niger; assay: average antimicrobial activity
Outline: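 Tube-dilution MIC with test compound dissolved in DMSO at 100 μg/mL. Bacteria grew in double-strength nutrient broth at 37 °C for 24 h. C. albicans grew in Sabouraud dextrose broth at 37 °C for 48 h, and A. niger in the same broth at 25 °C for 7 days. MIC was the lowest growth-inhibiting concentration, converted to pMIC. pMICam = mean of the five pMIC values.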

[2] = system: Candida albicans; assay: MIC by tube dilution, C. albicans; settings: 48 h
[3] = system: Staphylococcus aureus; assay: MIC by tube dilution, S. aureus; settings: 24 h, read-out: pMICsa (Eq. (1)) Obs.
Outline: (§1)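 Tube-dilution MIC. Test compound was dissolved in DMSO at 100 μg/mL, then serially diluted in double-strength nutrient broth (I.P.). Tubes were incubated at 37 °C for 24 h. MIC was the lowest concentration that inhibited microbial growth. MIC values were converted to pMIC for QSAR.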

[4] = system: Bacillus subtilis; assay: MIC by tube dilution, B. subtilis; settings: 24 h, read-out: pMICbs (Eq. (2)) Obs.
Outline: as §1

[5] = system: Escherichia coli; assay: MIC by tube dilution, E. coli; settings: 24 h, read-out: pMICec (Eq. (3)) Obs.
Outline: as §1

[6] = system: HeLa cells; assay: cytotoxicity in uninfected HeLa cells; settings: HeLa cell cultures, microscopically detectable alteration of cell morphology
Outline: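 Uninfected HeLa cells were treated with serial dilutions of test compound, run in parallel with the CPE-reduction antiviral assay. Minimum cytotoxic concentration was the lowest concentration causing microscopically detectable alteration of normal cell morphology. CC50 was the 50% cytotoxic concentration, measured as cell viability by the colorimetric formazan-based MTS assay.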

[7] = system: Vesicular stomatitis virus
[8] = system: B. subtilis; assay: MBC determination, B. subtilis; settings: static when MBC 3-fold higher than MIC
Outline: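 100 μL of culture from each tube that stayed clear in the MIC test was subcultured on fresh medium. MBC was the lowest compound concentration producing a 99.9% end-point reduction.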

[9] = read-out: pMICam (Eq. (9)) Obs.
[10] = read-out: pMICam MLR (Eq. (10)) Obs.
[11] = read-out: pMICca (Eq. (4)) Obs.

Row | Compound | MIC [1, 9] [µM] | MIC [1, 10] [µM] | MIC [2, 11] [µM] | MIC [3] [µM] | MIC [4] [µM] | MIC [5] [µM] | MIC ([2]; read-out: pMICca) [µM] | Cytotoxicity Minimum cytotoxic conc. [6] | antiviral activity against Vesicular stomatitis virus (VSV), in words [7] | bacteriostatic/bactericidal action against B. subtilis [8]
1 | O=C(/C=C/c1ccccc1)N/N=C/c1ccccc1 [Compound 6] | 33.1 (≈ 8.29 µg/mL) | 33.1 (≈ 8.29 µg/mL) | 12.6 (≈ 3.15 µg/mL) | 50.1 (≈ 12.5 µg/mL) | 50.1 (≈ 12.5 µg/mL) | 50.1 (≈ 12.5 µg/mL) |  |  |  | 
2 | O=C(/C=C/c1ccccc1)N/N=C/c1ccccc1Cl [Compound 16] | 30.2 (≈ 8.6 µg/mL) | 30.2 (≈ 8.6 µg/mL) | 17.4 (≈ 4.95 µg/mL) | 43.7 (≈ 12.4 µg/mL) | 43.7 (≈ 12.4 µg/mL) | 43.7 (≈ 12.4 µg/mL) | 17.4 (≈ 4.95 µg/mL) |  |  | 
3 | CCCCCCCCCCCCCC(=O)N/N=C/c1ccccc1 [Compound 2] | 45.7 (≈ 15.1 µg/mL) | 45.7 (≈ 15.1 µg/mL) | 57.5 (≈ 19 µg/mL) | 38 (≈ 12.6 µg/mL) | 38 (≈ 12.6 µg/mL) | 43.7 (≈ 14.4 µg/mL) |  |  |  | 
4 | Cc1cccc(C(=O)N/N=C/c2ccccc2Cl)c1 [Compound 17] | 42.7 (≈ 11.6 µg/mL) | 42.7 (≈ 11.6 µg/mL) | 45.7 (≈ 12.5 µg/mL) | 45.7 (≈ 12.5 µg/mL) | 45.7 (≈ 12.5 µg/mL) | 45.7 (≈ 12.5 µg/mL) |  |  |  | 
5 | Cc1ccc(C(=O)N/N=C/c2ccccc2)cc1 [Compound 8] | 38.9 (≈ 9.27 µg/mL) | 38.9 (≈ 9.27 µg/mL) | 45.7 (≈ 10.9 µg/mL) | 52.5 (≈ 12.5 µg/mL) | 52.5 (≈ 12.5 µg/mL) | 52.5 (≈ 12.5 µg/mL) |  |  |  | 
6 | C/C=C/C=C/C(=O)N/N=C/c1ccccc1Cl [Compound 15] | 39.8 (≈ 9.9 µg/mL) | 39.8 (≈ 9.9 µg/mL) | 25.1 (≈ 6.25 µg/mL) | 50.1 (≈ 12.5 µg/mL) | 50.1 (≈ 12.5 µg/mL) | 50.1 (≈ 12.5 µg/mL) |  |  |  | 
7 | CCCCCCCCCCCC(=O)N/N=C/c1ccccc1Cl [Compound 11] | 27.5 (≈ 9.28 µg/mL) | 27.5 (≈ 9.28 µg/mL) | 18.6 (≈ 6.27 µg/mL) | 37.2 (≈ 12.5 µg/mL) | 37.2 (≈ 12.5 µg/mL) | 15.8 (≈ 5.34 µg/mL) |  |  |  | 
8 | COc1cc(OC)cc(C(=O)N/N=C/c2ccccc2)c1 [Compound 9] | 28.8 (≈ 8.2 µg/mL) | 28.8 (≈ 8.2 µg/mL) | 11 (≈ 3.12 µg/mL) | 43.7 (≈ 12.4 µg/mL) | 43.7 (≈ 12.4 µg/mL) | 43.7 (≈ 12.4 µg/mL) |  | 100 µg/mL | active; also recorded: antiviral potential | 
9 | CCCCCCCCCCCCCCCC(=O)N/N=C/c1ccccc1 [Compound 3] | 38.9 (≈ 13.9 µg/mL) | 38.9 (≈ 13.9 µg/mL) | 17.4 (≈ 6.23 µg/mL) | 34.7 (≈ 12.4 µg/mL) | 34.7 (≈ 12.4 µg/mL) | 31.6 (≈ 11.3 µg/mL) |  |  |  | 
10 | Cc1ccc(C(=O)N/N=C/c2ccccc2Cl)cc1 [Compound 18] | 35.5 (≈ 9.68 µg/mL) | 35.5 (≈ 9.68 µg/mL) | 24.5 (≈ 6.69 µg/mL) | 45.7 (≈ 12.5 µg/mL) | 45.7 (≈ 12.5 µg/mL) | 45.7 (≈ 12.5 µg/mL) | 24.5 (≈ 6.69 µg/mL) |  |  | 
11 | Nc1ncnc2c1ncn2C[C@H](O)CO [(S)-DHPA, reference compound] |  |  |  |  |  |  |  | >250 µM |  | 
12 | CCCCCCCCCCCC(=O)N/N=C/c1ccccc1 [Compound 1] | 50.1 (≈ 15.2 µg/mL) | 50.1 (≈ 15.2 µg/mL) | 61.7 (≈ 18.6 µg/mL) | 41.7 (≈ 12.6 µg/mL) | 50.1 (≈ 15.2 µg/mL) | 41.7 (≈ 12.6 µg/mL) |  |  |  | 
13 | CCCCCCCCCCCCCC(=O)N/N=C/c1ccccc1Cl [Compound 12] | 46.8 (≈ 17.1 µg/mL) | 46.8 (≈ 17.1 µg/mL) | 75.9 (≈ 27.7 µg/mL) | 33.9 (≈ 12.4 µg/mL) | 33.9 (≈ 12.4 µg/mL) | 33.9 (≈ 12.4 µg/mL) |  |  |  | 
14 | CCCCCCCCCCCCCCCC(=O)N/N=C/c1ccccc1Cl [Compound 13] | 26.9 (≈ 10.6 µg/mL) | 26.9 (≈ 10.6 µg/mL) | 7.94 (≈ 3.12 µg/mL) | 31.6 (≈ 12.4 µg/mL) | 32.4 (≈ 12.7 µg/mL) | 31.6 (≈ 12.4 µg/mL) |  |  |  | active bactericidal agents
15 | Cc1cccc(C(=O)N/N=C/c2ccccc2)c1 [Compound 7] | 34.7 (≈ 8.26 µg/mL) | 34.7 (≈ 8.26 µg/mL) | 13.2 (≈ 3.14 µg/mL) | 52.5 (≈ 12.5 µg/mL) | 52.5 (≈ 12.5 µg/mL) | 52.5 (≈ 12.5 µg/mL) |  |  |  | 
16 | NC(=O)c1ncn([C@@H]2O[C@H](CO)[C@@H](O)[C@H]2O)n1 [Ribavirin, reference compound] |  |  |  |  |  |  |  | >250 µM |  | 
17 | COc1cc(OC)cc(C(=O)N/N=C/c2ccccc2Cl)c1 [Compound 19] | 27.5 (≈ 8.78 µg/mL) | 27.5 (≈ 8.78 µg/mL) | 9.77 (≈ 3.12 µg/mL) | 38.9 (≈ 12.4 µg/mL) | 38.9 (≈ 12.4 µg/mL) | 38.9 (≈ 12.4 µg/mL) |  | 100 µg/mL | active; also recorded: antiviral potential | 
18 | O=C(N/N=C/c1ccccc1Cl)c1cc([N+](=O)[O-])cc([N+](=O)[O-])c1 [Compound 20] | 25.1 (≈ 8.76 µg/mL) | 25.1 (≈ 8.76 µg/mL) | 8.91 (≈ 3.11 µg/mL) | 35.5 (≈ 12.4 µg/mL) | 35.5 (≈ 12.4 µg/mL) | 35.5 (≈ 12.4 µg/mL) |  |  |  | 
19 | C/C=C/C=C/C(=O)N/N=C/c1ccccc1 [Compound 5] | 58.9 (≈ 12.6 µg/mL) | 58.9 (≈ 12.6 µg/mL) | 117 (≈ 25.2 µg/mL) | 58.9 (≈ 12.6 µg/mL) | 58.9 (≈ 12.6 µg/mL) | 58.9 (≈ 12.6 µg/mL) |  |  |  | 
20 | CCCCCCCCCCCCCCCCCC(=O)N/N=C/c1ccccc1 [Compound 4] | 24.5 (≈ 9.49 µg/mL) | 24.5 (≈ 9.49 µg/mL) | 8.13 (≈ 3.14 µg/mL) | 32.4 (≈ 12.5 µg/mL) | 32.4 (≈ 12.5 µg/mL) | 16.2 (≈ 6.27 µg/mL) |  |  |  | 
21 | O=C(N/N=C/c1ccccc1)c1cc([N+](=O)[O-])cc([N+](=O)[O-])c1 [Compound 10] | 30.2 (≈ 9.49 µg/mL) | 30.2 (≈ 9.49 µg/mL) | 20 (≈ 6.27 µg/mL) | 39.8 (≈ 12.5 µg/mL) | 39.8 (≈ 12.5 µg/mL) | 39.8 (≈ 12.5 µg/mL) | 20 (≈ 6.27 µg/mL) |  |  | 
22 | CCCCCCCCCCCCCCCCCC(=O)N/N=C/c1ccccc1Cl [Compound 14] | 28.8 (≈ 12.1 µg/mL) | 28.8 (≈ 12.1 µg/mL) | 14.8 (≈ 6.23 µg/mL) | 29.5 (≈ 12.4 µg/mL) | 29.5 (≈ 12.4 µg/mL) | 29.5 (≈ 12.4 µg/mL) |  |  |  | active bactericidal agents
